Assay results reported in publication PMC11451551 (Science Advances, 2024).

How the values were obtained:
Molt-4 cells = experiment: Cell viability assay; assay type: cell-based, human
Summary of the method: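 Molt-4 or RS4;11 leukaemia cells were plated at 50,000 per well in medium with 10% human serum. They were exposed 48 h to a threefold dilution series of test compound, 5 to 0.020 μM, each concentration in duplicate on at least three occasions. Viable cells were read by CellTiter-Glo luminescence, and EC50 was taken from a sigmoidal fit.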

[1] = tested on: circulating platelets in SCID/bg mice; experiment: Assessment of platelet levels in mice; assay type: in vivo, mouse; conditions: single dose: 9 0.1 mg/kg iv, 10 0.6 mg/kg iv, navitoclax 50 mg/kg oral
Summary of the method: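 Female SCID/bg mice were randomised (15 per group) and given one dose of vehicle or test compound, intravenously or by oral gavage. At 6, 72 and 168 h, five mice per group were bled from the retro-orbital plexus under sevoflurane into heparinised vials and then euthanised without recovery. Platelets were counted on an automated haematology analyser; results are group means with SEM.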

[2] = tested on: digitonin-permeabilized Molt-4 cells; experiment: Permeabilized cell JC-1 assay; assay type: cell-based, human
Summary of the method: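 Molt-4 cells were washed into DTEB buffer (trehalose, KCl, EDTA/EGTA, 0.1% BSA, succinate, 10 mM Hepes-KOH pH 7.5) containing 2 μM JC-1, 0.01% digitonin, 10 mM β-mercaptoethanol and oligomycin (20 μg/ml). After 10 min at room temperature they were diluted with an equal volume of buffer and test compound was added. DMSO was the negative control; FCCP 10 μM final defined 100% depolarization. Fluorescence at 590 nm was read every 10 min, 37°C, 1–3 h. EC50 from % depolarization.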

anesthetized beagle dogs = experiment: in vivo; assay type: in vivo, dog; conditions: for effect on cardiovascular parameters / effect on platelets: iv bolus
in vivo = assay type: in vivo, dog; conditions: male, beagle, dog, in vivo, 0.3 mg/kg
H1650 tumors = experiment: H1650 xenograft efficacy in SCID/bg mice; assay type: in vivo, mouse
Summary of the method: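 H1650 or PC-9 NSCLC cells (RPMI 1640, 10% heat-inactivated FBS, ≤5 passages, mycoplasma-free) were injected subcutaneously at 5×10^6 cells into the right flank of 8-week-old female SCID/bg mice (~22 g). Docetaxel was given 7.5 mg/kg iv QDx1 and conjugates intraperitoneally. In the single-dose study (H1650 only), tumours were ~200 mm³ and treatment began on day 9, QDx1. In the other study, treatment began on day 10, Q7D×2. Volumes are means of eight tumours.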

Compound	effect on platelets at 6 hours [1]	Permeabilized Molt-4 EC50 [2]	effect on cardiovascular parameters (anesthetized beagle dogs)	effect on platelets (anesthetized beagle dogs)	also measured
CNCCOC12CC3(C)CC(C)(CC(Cn4ncc(-c5ccc(N6CCc7cccc(C(=O)Nc8nc9ccccc9s8)c7C6)nc5C(=O)O)c4C)(C3)C1)C2 [compound 9]	severe thrombocytopenia	subnanomolar	marked changes in cardiovascular parameters	expected thrombocytopenia	EC50 (Molt-4 cells; read-out: Molt-4 cell EC50, 10% human serum, 48 h): 8 nM
Cc1c(-c2ccc(N3CCc4cccc(C(=O)Nc5nc6ccccc6s5)c4C3)nc2C(=O)O)cnn1CC12CC3(C)CC(C)(C1)CC(OCCNCCS(=O)(=O)O)(C3)C2 [compound 10]	no significant reduction of platelet number	subnanomolar	only minimal to moderate effects on cardiovascular parameters	no decrease in platelets	loss of Molt-4 activity relative to 9 (Molt-4 cells): over 30 fold
Cc1c(-c2ccc(N3CCc4cccc(C(=O)Nc5nc6ccccc6s5)c4C3)nc2C(=O)O)cnn1CC12CC3(C)CC(C)(C1)CC(OCCNCC[C@H](O)CO)(C3)C2 [compound 11]	–	–	–	–	effect on cardiovascular function (anesthetized beagle dogs; 0.3 mg/kg per minute): cardiovascular collapse in both animals; effect on cardiovascular function (anesthetized beagle dogs; 0.01 and 0.1 mg/kg per minute): no impact on blood pressure or other indices of cardiovascular function; plasma concentration without impact on cardiovascular function (anesthetized beagle dogs; infusion 0.01 and 0.1 mg/kg per minute): ≤ 447 ng/mL; estimated cardiovascular TI (dog tolerated plasma level vs free 11 in monkeys) (anesthetized beagle dogs; male, beagle, dog, in vivo): > 65 fold; Cmax (in vivo): 1020 ng/mL
CC(=O)O[C@@]12CO[C@@H]1C[C@H](O)[C@@]1(C)C(=O)[C@H](O)C3=C(C)[C@@H](OC(=O)[C@H](O)[C@@H](NC(=O)OC(C)(C)C)c4ccccc4)C[C@@](O)([C@@H](OC(=O)c4ccccc4)[C@H]21)C3(C)C [docetaxel]	–	–	–	–	tumor growth inhibition (TGI) (H1650 tumors; 7.5 mg/kg iv QDx1, alone (single-dose ADC study)): 81%; time by which all tumors were relapsed (H1650 tumors; single agent): ≤ 46 days
CC1(C)CCC(c2ccc(Cl)cc2)=C(CN2CCN(c3ccc(C(=O)NS(=O)(=O)c4ccc(N[C@H](CCN5CCOCC5)CSc5ccccc5)c(S(=O)(=O)C(F)(F)F)c4)cc3)CC2)C1 [navitoclax, reference compound]	severe thrombocytopenia	–	–	–	–
